Measurements: the M2OR odorant receptor database

Columns and labels:
Conditions in all cases: stereoisomer not certain
UniProt Q8VF43 = molecular target: T1, UniProt Q8VF43
T1 sequence (whole entry): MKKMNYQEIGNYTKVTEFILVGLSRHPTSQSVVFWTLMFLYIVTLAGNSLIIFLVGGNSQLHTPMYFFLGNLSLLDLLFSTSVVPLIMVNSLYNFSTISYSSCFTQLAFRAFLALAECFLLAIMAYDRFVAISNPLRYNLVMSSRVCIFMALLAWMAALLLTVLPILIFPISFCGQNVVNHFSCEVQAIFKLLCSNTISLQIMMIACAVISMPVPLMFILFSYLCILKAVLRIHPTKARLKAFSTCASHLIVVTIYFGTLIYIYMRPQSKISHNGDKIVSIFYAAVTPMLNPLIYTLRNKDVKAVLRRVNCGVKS
Summary of the method: (§1)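 Transient luciferase assays in mammalian cell lines were common, though methods varied by source. The values come from published papers and their supplementary material, with extra details from the original authors when needed. Responsive refers to a measured signal the original authors judged statistically different from baseline, and non-responsive (inactive) to the remainder.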

UniProt Q8VF52 = molecular target: T2, UniProt Q8VF52
T2 sequence (whole entry): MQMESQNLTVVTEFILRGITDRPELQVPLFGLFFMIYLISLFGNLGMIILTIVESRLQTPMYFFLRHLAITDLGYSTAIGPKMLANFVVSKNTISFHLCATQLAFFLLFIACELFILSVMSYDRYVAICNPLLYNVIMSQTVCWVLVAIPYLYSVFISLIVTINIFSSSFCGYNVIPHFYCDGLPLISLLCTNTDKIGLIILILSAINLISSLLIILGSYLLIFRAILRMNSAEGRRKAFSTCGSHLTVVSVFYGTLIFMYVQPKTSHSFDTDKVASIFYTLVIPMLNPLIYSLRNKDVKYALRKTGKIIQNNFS
Summary of the method: as §1

UniProt Q8VFM8 = molecular target: T3, UniProt Q8VFM8
T3 sequence (whole entry): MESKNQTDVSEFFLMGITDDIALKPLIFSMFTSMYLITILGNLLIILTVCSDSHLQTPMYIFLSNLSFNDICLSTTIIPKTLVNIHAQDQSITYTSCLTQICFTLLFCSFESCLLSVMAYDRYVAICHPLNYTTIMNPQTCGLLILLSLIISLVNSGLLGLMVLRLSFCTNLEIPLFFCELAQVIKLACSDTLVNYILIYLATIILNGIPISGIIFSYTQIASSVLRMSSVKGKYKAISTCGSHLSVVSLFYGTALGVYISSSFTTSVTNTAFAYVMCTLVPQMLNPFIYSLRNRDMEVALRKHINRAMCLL
Summary of the method: as §1

UniProt Q8VFP5 = molecular target: T4, UniProt Q8VFP5
T4 sequence (whole entry): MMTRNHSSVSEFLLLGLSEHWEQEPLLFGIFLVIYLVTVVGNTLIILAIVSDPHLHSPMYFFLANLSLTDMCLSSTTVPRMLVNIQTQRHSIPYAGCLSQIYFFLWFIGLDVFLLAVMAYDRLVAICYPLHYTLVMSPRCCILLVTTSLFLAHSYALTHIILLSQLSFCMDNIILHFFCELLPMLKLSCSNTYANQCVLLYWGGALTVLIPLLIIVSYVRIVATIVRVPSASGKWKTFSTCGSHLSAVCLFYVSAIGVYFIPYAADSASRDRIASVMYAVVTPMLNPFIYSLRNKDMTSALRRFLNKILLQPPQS
Summary of the method: as §1

UniProt Q8VG01 = molecular target: T5, UniProt Q8VG01
T5 sequence (whole entry): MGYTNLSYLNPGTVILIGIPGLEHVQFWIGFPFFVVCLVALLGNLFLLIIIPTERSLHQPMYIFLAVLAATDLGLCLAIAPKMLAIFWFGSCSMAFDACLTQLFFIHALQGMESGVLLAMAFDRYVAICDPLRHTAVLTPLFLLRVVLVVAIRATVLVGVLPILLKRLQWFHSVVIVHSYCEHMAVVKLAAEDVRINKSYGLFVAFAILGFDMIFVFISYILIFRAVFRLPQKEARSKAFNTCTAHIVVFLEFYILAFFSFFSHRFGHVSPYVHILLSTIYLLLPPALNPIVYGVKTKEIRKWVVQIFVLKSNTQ
Summary of the method: as §1

Measured: odorant receptor agonist call

CCCCCCCCC=CC=O
inactive: all assays above

CCCCCC(C=O)=Cc1ccccc1
active: UniProt Q8VF52
inactive: all other assays above

OCC=Cc1ccccc1
inactive: all assays above

COC(OC)c1ccccc1
inactive: all assays above

CCCCCCC(C=O)=Cc1ccccc1
inactive: all assays above

C=C(C)C1CC=C(C)CC1 (stereo not given)
inactive: all assays above

CCCCCCCCOC=O
inactive: all assays above

CCc1occc(=O)c1O
inactive: all assays above

CCC(C)c1nccnc1OC (stereo not given)
inactive: all assays above

Cc1ccc2c(c1)OCC(=O)CO2
inactive: all assays above

CSSSC
inactive: all assays above

CCCCCC(C)O (stereo not given)
inactive: all assays above

CCCCCCC(=O)OCCCC
active: UniProt Q8VG01
inactive: all other assays above

CC(=O)OC1(C)CCC23CC1C(C)(C)C2CCC3C (stereo not given)
active: UniProt Q8VF43 | UniProt Q8VF52
inactive: all other assays above

CCCC=O
inactive: all assays above

CC=C(C)C=O
inactive: all assays above

C=CC(=C)CCC=C(C)CCC=C(C)C
inactive: all assays above

CCCO
inactive: all assays above

Cc1ccc(C(C)C)c(O)c1
inactive: all assays above

C1CCOCC1
inactive: all assays above
